Test system: Hepatocyte
Test: Cytotoxicity against C57BLKS rat Primary hepatocytes assessed as cell viability by measuring cellular protein level at 10 to 100 uM in presence of cAMP and Dex by bicinchoninic acid method
Assay type: cell-based
Outline: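 Primary hepatocytes isolated from rat, cultured overnight in DMEM with 10% FBS, then exposed to compounds. Cellular protein per group measured by bicinchoninic acid (BCA) method as a viability control. The same protein values serve to normalize glucose, TG and TC contents. Pathological stimulation where applicable: 1 µM dexamethasone plus 200 µM cAMP, or 25 mM glucose plus 500 nM insulin for 24 h. Means ± SEM, four independent experiments.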

Q: With CCOC(=O)C(C)(C)Oc1ccc(F)c(/C=C/[N+](=O)[O-])c1 as the compound, how does the Activity read?
A: The Activity was “Non-Toxic”.

From ChEMBL document CHEMBL4311987, “Discovery of novel allosteric site and covalent inhibitors of FBPase with potent hypoglycemic effects” (Eur J Med Chem, 2019)
